Measured values collected from several papers.
Each line is one published result; the experiments were not run side by side.
Target: Ephrin type-A receptor 4 (EPHA4, Homo sapiens, UniProt P54764)

SMILES | read-out | mode | technique | concentration | quantity | value
COc1cc(Nc2cnc(C#N)c(O[C@H](C)CN(C)C)n2)ncc1-c1cnn(C)c1 | enzyme activity | inhibitor | radiometric | 1 µM | remaining activity | 73%
Oc1cccc(-c2nc(N3CCOCC3)c3oc4ncccc4c3n2)c1 | enzyme activity | inhibitor | – | 10 µM | remaining activity | 103%
COc1cc2ncnc(Nc3ccc(Oc4ccccc4)cc3C)c2cc1OC | enzyme activity | inhibitor | – | 1 µM | inhibition | 10%
Nc1c(C(=O)NCc2ccc(C(=O)NCCCC3CCCCC3)cc2)cnn1-c1ccccc1 | cell-free assay | – | competition with immobilised ligand | 0.1 µM | remaining binding | 100%
CCCOc1ccc(OC)c(F)c1C(=O)c1ccc(C(=O)N[C@@H]2CNC[C@H]2NC(=O)c2ccc3[nH]ncc3c2)cc1 | enzyme activity | inhibitor | – | 10 µM | remaining activity | 82%
CCN(CC)c1ccc(C2=NNC(=O)CC2C)cc1[N+](=O)[O-] (centres unmarked) | enzyme activity | inhibitor | – | 10 µM | remaining activity | 85%
O=C(Nc1cnn(-c2csc(C(=O)NC3COC3)c2)c1)Nc1c(F)cccc1Cl | enzyme activity | inhibitor | – | 5 µM | remaining activity | 89.1%
O=C(NCc1ncc(C(F)(F)F)cc1Cl)c1ccc2c(c1)C1(CCS(=O)(=O)CC1)[C@@H](C1CC1)N2S(=O)(=O)c1ccc(F)cc1 | cell-free assay | – | competition with immobilised ligand | 1 µM | remaining binding | 97%
CNC(=O)c1cc(Oc2ccc(NC(=O)Nc3ccc(Cl)c(C(F)(F)F)c3)cc2)ccn1 | enzyme activity | inhibitor | – | 10 µM | inhibition | 56%
FC(F)c1nc2ccccc2n1-c1nc(N2CCOCC2)nc(N2CCOCC2)n1 | enzyme activity | inhibitor | – | 10 µM | remaining activity | 87%
CC/C(=N\NC(=O)NCc1cccc(O)c1)c1ccc(O)c(C)c1O | enzyme activity | inhibitor | – | 0.1 µM | inhibition | 0.3%
CS(=O)(=O)N1CCCC(NC(=O)[C@H](CCC2CCCCC2)NC(=O)c2ccc(CNC(=O)c3cnc4ccccn34)cc2)C1 (some centres unmarked) | cell-free assay | – | competition with immobilised ligand | 0.1 µM | remaining binding | 98%
CC(C)(O)[C@H]1CC[C@H](Nc2ccc3ncc(-c4cccc(C(F)(F)F)c4)n3n2)CC1 | enzyme activity | inhibitor | – | 1 µM | remaining activity | 98.8%
Cc1ccc(C(=O)NCc2ccsc2)cc1C#Cc1cn(C(C)C)c2ncnc(N)c12 | enzyme activity | inhibitor | – | 1 µM | activity vs control | 6%
CC(C)(C)c1nc2c(s1)c1nc(N)ncc1c1ccc(NS(=O)(=O)c3c(F)cccc3F)c(F)c12 | enzyme activity | inhibitor | radiometric | 1 µM | remaining activity | 99%
Cc1nc(N2CC[C@@H](O)C2)ncc1-c1cc(C(F)(F)F)cc2[nH]ncc12 | cell-free assay | – | competition with immobilised ligand | 1 µM | remaining binding | 100%
O=C(Nc1cnn(-c2csc(C(=O)NC3COC3)c2)c1)Nc1ccccc1Cl | enzyme activity | inhibitor | – | 5 µM | remaining activity | 100%
Cc1ccc(Nc2nccc(N(C)c3ccc4c(C)n(C)nc4c3)n2)cc1S(N)(=O)=O | enzyme activity | inhibitor | – | 10 µM | inhibition | 28%
CS(=O)(=O)N1CCCC(NC(=O)[C@H](CCC2CCCCC2)NC(=O)c2ccc(CNc3ncnc4c3nnn4-c3ccccc3)cc2)C1 (some centres unmarked) | cell-free assay | – | competition with immobilised ligand | 0.1 µM | remaining binding | 76%
O=C1Nc2ccc(Cl)cc2C1=Cc1cc(Cl)c(O)c(Cl)c1 | cell-free assay | – | – | 0.5 µM | remaining signal | 93.1%
Cc1ccc(NC(=O)c2ccc(C)c(C(F)(F)F)c2)cc1C#Cc1nn(C2CCC(O)CC2)c2ncnc(N)c12 (centres unmarked) | cell-free assay | – | – | 10 µM | remaining signal | -2%
Cc1noc([C@H]2C[C@@H](c3ccc(C(F)(F)F)cc3)CN(C(=O)N3CCS(=O)(=O)C3)C2)n1 | cell-free assay | – | competition with immobilised ligand | 1 µM | remaining binding | 100%
CN1CC(Oc2cnc(C#N)cc2-c2ccn3nc(NC(=O)C4CC4)cc3c2)C1 | enzyme activity | inhibitor | – | 1 µM | inhibition | 11%
CCN(CC)CCNC(=O)c1c(C)[nH]c(/C=C2\C(=O)Nc3ccc(F)cc32)c1C | enzyme activity | inhibitor | – | 10 µM | inhibition | 46%
N#CC1(c2ccccn2)CCN(Cc2cc(C(=O)N3CCCC3)c(=O)n3ccccc23)CC1 | cell-free assay | – | competition with immobilised ligand | 1 µM | remaining binding | 89%
COc1cc(/C=C/C(=O)CC(=O)/C=C/c2ccc(O)c(OC)c2)ccc1O | enzyme activity | inhibitor | – | 1 µM | activity vs control | 118%
